PMC7304851 (Journal for Immunotherapy of Cancer, 2020)
Entries after “also recorded” stand apart in the source; their conditions may differ.

Tests used:
FDG-avid tumor lesions = experiment: 18FDG-PET metabolic response; format: in vivo, human
advanced tumors = experiment: Tumor response by irRECIST, survival and treatment duration; format: in vivo, human
[1] = system: immune-cell infiltration in tumor; experiment: Paired tumor biopsies: immunohistochemistry and TLDA gene expression; format: in vivo, human
[2] = system: EP4-regulated genes and immune-related circulating factors; experiment: Blood gene expression, serum cytokines/chemokines, flow cytometry; format: in vivo, human
How it was run: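 Patients with advanced tumors took oral drug once daily (125–750 mg) in 21-day cycles. mRNA isolated from blood was profiled on a 92-gene TaqMan Low Density Array panel. Serum/plasma levels of 36 immune-related circulating factors were measured by proteomics, ELISA and Meso Scale Discovery multiplex. Blood immune subsets were assessed by eight-color flow cytometry. Cycle 1 day 15 was compared with baseline by paired t-test.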

[3] = Phase 1 safety and tolerability; format: in vivo, human
[4] = Clinical pharmacokinetics in plasma; format: in vivo, human
[5] = system: Pan02 pancreatic syngeneic tumor model; experiment: Preclinical FDG-PET, Pan02 model; format: in vivo, mouse; conditions: data not shown
[6] = system: mouse syngeneic tumor models; conditions: dependent on myeloid cells and CD8+ T cells; cited from earlier work
[7] = system: 4T1 breast syngeneic tumor model; experiment: Preclinical FDG-PET, 4T1 model; format: in vivo, mouse; conditions: 4T1 breast model, data not shown
[8] = system: relapsed or refractory classical Hodgkin’s lymphoma; conditions: cited from earlier work
macrophage infiltration = conditions: preclinical models; cited from earlier work
[9] = system: primary human peripheral blood mononuclear cells (PBMCs); experiment: EP4 agonist in PBMCs, TNF-α and CXCL10 by RT-PCR; format: cell-based; conditions: PBMCs from healthy donors incubated with EP4 agonist
[10] = blood, on treatment versus baseline
[11] = cycle 1 day 15 compared with baseline
[12] = all patients, combined incidence

## C[C@H](NC(=O)c1c(C(F)F)nn(C)c1Oc1cccc(C(F)(F)F)c1)c1ccc(C(=O)O)cc1 [E7046]
FDG-avid tumor lesions; 15 evaluable patients (3/15), SUVmax reduction ≥25%
  patients with partial metabolic response (18FDG-PET): 20%
FDG-avid tumor lesions; individual patient case
  FDG-PET signal reduction (partial metabolic response): 31%
FDG-avid tumor lesions; longest among all patients
  duration of treatment of the three patients with partial metabolic responses: 145 to 208 days
Advanced tumors; 125 mg
  best response of stable disease, number of patients: 2
Advanced tumors; 125 mg (n=2/8)
  patients with best response of durable stable disease for ≥18 weeks: 25%
Advanced tumors; 250 mg
  best response of stable disease, number of patients: 2
Advanced tumors; 250 mg (n=2/8)
  patients with best response of durable stable disease for ≥18 weeks: 25%
Advanced tumors; 750 mg
  best response of stable disease, number of patients: 3
Advanced tumors; 10 patients of 30
  patients with longer duration of treatment on E7046 compared with most recent prior anticancer therapy: 33%
Advanced tumors; all patients (n=30)
  disease control rate: 23%
  objective responses by irRECIST: no objective responses
  patients with best response of stable disease (irRECIST): 23%
Advanced tumors; all patients, range: 1.1–30
  median duration of treatment: 5.9 weeks
[1]; 10 paired biopsies, without reaching statistical significance
  tumor gene expression of TNF-α and CXCL10: upregulation
[1]; individual patient case
  increase in expression of CXCL10 in the tumor: ~ 20%
  increase in percentage of CD8+ T cells in the tumor: 31%
[1]; paired biopsies of 11 patients, baseline to cycle 2 day 1
  CD3+ and CD8+ T cells in tumor tissues (immunohistochemistry): significant increase
[2]; [10]
  circulating gene expression of CD274 (PD-L1) and PDCD1LG2 (PD-L2): increased expression
  circulating gene expression of EOMES, PTGER4 and IDO1: decreased expression
[2]; [11]
  number of genes modulated in blood out of a 92-immune-gene panel: 16
  number of serum cytokines and chemokines modulated out of a panel of 36: 14
[2]; cycle 1 day 15 compared with baseline, p=0.0015
  serum level of CXCL10: significantly upregulated
[2]; cycle 1 day 15 compared with baseline, p=0.0292
  serum level of CCL5: significantly upregulated
[2]; eight-color flow cytometry, data not shown
  major immune cell subsets in the blood (T cells, B cells, natural killer cells, MDSC): no significant changes
[3]; 750 mg dose cohort
  TEAE incidence diarrhea: 42.9%
  TEAE incidence fatigue: 42.9%
  TEAE incidence nausea: 42.9%
[3]; 125, 250, 500 and 750 mg orally once daily, cycle 1
  Dose-limiting toxicities (DLTs): No dose-limiting toxicities were observed; also recorded: no DLTs observed; also recorded: No DLTs were reported
[3]; 125 to 750 mg orally once daily
  Maximum tolerated dose (MTD): not reached
[3]; all patients
  fatal treatment-related TEAE: No patients experienced a fatal treatment-related TEAE
  patients who discontinued treatment due to TEAEs: 17%
  patients with grade ≥3 treatment-related TEAEs: 10%
[3]; all patients (3/30)
  patients with treatment-related SAEs: 10%
[3]; all patients (n=30)
  patients with at least 1 TEAE: 93%
[3]; [12]
  TEAE (all grades) diarrhea: 33.3%
  TEAE (all grades) fatigue: 36.7%
  TEAE (all grades) nausea: 30%
[4]; 125 to 750 mg
  exposure versus dose: dose proportional up to 500 mg, with no incremental increase at 750 mg
[4]; all four doses, cycle 1 day 8
  Free E7046 concentration versus Ki of EP4 inhibition: reached or exceeded the preclinical Ki value
[4]; daily oral dosing
  accumulation on multiple dosing: twofold to threefold
[4]; postdose, across all doses
  time to maximum drug concentration: ~ 2 hours
[5]
  FDG-PET signal compared with vehicle treatment: decreased the FDG-PET signal
[6]
  growth of multiple mouse syngeneic tumor models: inhibited the growth
[7]
  FDG-PET signal compared with vehicle treatment: decreased the FDG-PET signal

## CC1(C)CC=C(c2nc(C3CC(C)(C)OC(C)(C)C3)ccc2NC(=O)c2nc(C#N)c[nH]2)CC1 [JNJ-40346527]
[8]; 1/21 patients had complete response
  objective response rate: 5%
[8]; 11/21 patients
  patients who achieved stable disease: 55%

## CN(C)CC(=O)N1CCC(c2ccc(NC(=O)c3nc(C#N)c[nH]3)c(C3=CCCCC3)c2)CC1 [JNJ-28312141]
Macrophage infiltration
  macrophage infiltration: substantially decreased macrophage infiltration

## CCCCC[C@H](O)/C=C/[C@H]1[C@H](O)CC(=O)[C@@H]1CCCCCCCO [PGE1-OH]
[9]
  expression of TNF-α and CXCL10: dose-dependent down-regulation; also recorded: dose-dependently suppressed
